In experiment [1] the target is T1, Gag-Pol polyprotein [489-587] (Human immunodeficiency virus 1, UniProt P04585).
T1 construct: 489-587
As to the kind of experiment: Inhibition of 3'-processing (TC) in the presence of Mn2+ in vitro. In outline: (§1)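 Purified recombinant HIV-1 integrase with DNAs mimicking one viral cDNA end and a target DNA, Mn2+ as the divalent cofactor; compounds titrated in. Terminal cleavage (3'-processing) and strand-transfer products resolved and read by gel assay.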

For experiment [2], the target named is T1, Gag-Pol polyprotein [489-587]. As to the kind of experiment: Tested in vitro against strand -transfer (ST) activity in the presence of Mg2+ as the cationic cofactor. The method, boiled down: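 Strand transfer by purified recombinant HIV-1 integrase with Mg2+ as cofactor, monitored in a microtiter plate format with viral-end and target DNAs; product detected through a digoxygenin label in the DNA; compounds titrated.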

For experiment [3] the target is unchanged. The experiment is described as follows: Inhibition of strand -transfer (ST) activity in the presence of Mn2+. The method, boiled down: as §1

pIC50: −log10 of the molar value. Counter-ions that a name gives are not always drawn.

For orientation: pIC50 means the IC50 on a negative log10 scale, so that one unit is a factor of ten. On to `CC1(C)CC2(CC(C)(C)c3c(Br)c(OS(=O)(=O)O)c(OS(=O)(=O)O)c(Br)c32)c2c(Br)c(OS(=O)(=O)O)c(OS(=O)(=O)O)c(Br)c21` [3,3,3',3'-tetramethyl-1,1'-spirobi(indan)-4,4',7,7'-tetrabromo-5,5',6,6'-tetrol tetrasulfate], for which the pIC50 in experiment [1] is 5.85; in experiment [2] it was 5.40; in experiment [3], 6.46.

Consider `CC1(C)CC2(CC(C)(C)c3cc(OS(=O)(=O)O)c(OS(=O)(=O)O)cc32)c2cc(OS(=O)(=O)O)c(OS(=O)(=O)O)cc21` [3,3,3',3'-tetramethyl-1,1'-spirobi(indan)-5,5',6,6'-tetrol tetrasulfate], for which the results for the pIC50 in experiment [1] and in experiment [3] were 5.55 and 5.70, respectively.

For the compound `CC1(C)CC2(CC(C)(C)c3cc(N)c(O)cc32)c2cc(O)c(N)cc21` [3,3,3',3'-tetramethyl-1,1'-spirobi(indan)-5,5'-diamino-6,6'-diol Dihydrochloric salt], the negative-log IC50 (pIC50) in experiment [2] was 4.48.

Turning to `CC1(C)CC2(CC(C)(C)c3ccc(O)c(NC(N)=O)c32)c2cc(O)c(NC(N)=O)cc21` (centres undefined) [3,3,3',3'-tetramethyl-1,1'-spirobi(indan)-6,6'-dihydroxy-5,7'-bisurea], the pIC50 in experiment [1] is 3.38; in experiment [3], 3.46.

`CC1(C)CC2(CC(C)(C)c3ccc(O)cc32)c2cc(O)ccc21` [3,3,3',3'-tetramethyl-1,1'-spirobi[2,3-dihydro-1H-indene]-6,6'-diol]: the pIC50 is 3.56 in experiment [1] and 3.64 in experiment [3].

For the compound `CC1(C)CC2(CC(C)(C)c3cc([N+](=O)[O-])c(O)c([N+](=O)[O-])c32)c2cc(O)c([N+](=O)[O-])cc21` (centres undefined) [3,3,3',3'-tetramethyl-5,5',7'-trinitro-1,1'-spirobi[2,3-dihydro-1H-indene]-6,6'-diol], the pIC50 in experiment [1] is 4.36; in experiment [2], 4.33; in experiment [3], 4.60.

With `CC1(C)CC2(CC(C)(C)c3ccc(O)c([N+](=O)[O-])c32)c2cc(O)c([N+](=O)[O-])cc21` (centres undefined) [3,3,3',3'-tetramethyl-5,7'-dinitro-1,1'-spirobi[2,3-dihydro-1H-indene]-6,6'-diol], the figures for the pIC50 in experiment [1], in experiment [2] and in experiment [3] were 4.33, 4.00 and 4.28, respectively.

On to `CC1(C)CC2(CC(C)(C)c3c(Br)c(O)c(O)c(Br)c32)c2c(Br)c(O)c(O)c(Br)c21` [4,4',7,7'-tetrabromo-3,3,3',3'-tetramethyl-1,1'-spirobi[2,3-dihydro-1H-indene]-5,5',6,6'-tetraol], for which the pIC50 in experiment [1] was 5.50; in experiment [2] it was 4.82; in experiment [3], 5.75.

With `CC1(C)CC2(CC(C)(C)c3cc(Br)c(O)cc32)c2cc(O)c(Br)cc21` [5,5'-dibromo-3,3,3',3'-tetramethyl-1,1'-spirobi[2,3-dihydro-1H-indene]-6,6'-diol], the figures for the pIC50 in experiment [1] and in experiment [3] were 4.96 and 5.00, respectively.

In the case of `CC1(C)CC2(CC(C)(C)c3cc(I)c(O)cc32)c2cc(O)c(I)cc21` [5,5'-diiodo-3,3,3',3'-tetramethyl-1,1'-spirobi[2,3-dihydro-1H-indene]-6,6'-diol], the figures for the pIC50 in experiment [1] and in experiment [3] were 5.20 and 5.51, respectively.

Regarding `CC1(C)CC2(CC(C)(C)c3cc(C=O)c(O)cc32)c2cc(O)c(C=O)cc21` [6,6'-dihydroxy-3,3,3',3'-tetramethyl-1,1'-spirobi[2,3-dihydro-1H-indene]-5,5'-dicarbaldehyde], the pIC50 is 4.46 in experiment [1], 4.80 in experiment [2] and 5.22 in experiment [3].

In the case of `CC1(C)CC2(CC(C)(C)c3cc(S(=O)(=O)O)c(O)cc32)c2cc(O)c(S(=O)(=O)O)cc21` [6,6'-dihydroxy-3,3,3',3'-tetramethyl-1,1'-spirobi[2,3-dihydro-1H-indene]-5,5'-disulfonic acid], in experiment [2], the negative logarithm of the IC50 (pIC50) was 4.16.

Regarding `CC1(C)CC2(CC(C)(C)c3cc(O)c(O)cc32)c2cc(O)c(O)cc21` [HIV-1 Integrase Inhibitor], the pIC50 in experiment [1] is 4.77; in experiment [3] it was 5.30.
